TRPC4 act – activators of mouse TRPC4 channel, primary screen, Fluo4 calcium, HEK293 TRPC4beta/mu-opioid cells | Fluo4 calcium fluorescence; active compounds read high | AID 2237, 2010 | hit rate 0.49% among 310,000 | Short transient receptor potential channel 4 (Mus musculus), Q9QUQ5 | B-score at 10 µM;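 active means B-score above 5 SD of library B-scores, and initial fluorescence ratio not above library mean plus 5 SD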;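 further: positive B-score marks a calcium rise read as TRPC4 activation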
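Material: HEK293 stable line with TRPC4beta plus mu-opioid receptor; technique: Fluo4 calcium-sensitive dye fluorescence, kinetic, 1 Hz baseline; timing: Fluo4 dye loading 45 min at room temperature, 110 s recording; controls: assay buffer as low control, maximal DAMGO as high control; read-out: integrated baseline-normalised fluorescence ratio, converted to per-well B score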
TRPC4 block – inhibitors of mouse TRPC4 channel, primary screen, Fluo4 calcium, HEK293 TRPC4beta/mu-opioid cells; Short transient receptor potential channel 4 (Mus musculus), Q9QUQ5; DAMGO-evoked Fluo4 calcium flux; active compounds read low; B-score at 10 µM; hit rate 0.39% among 300,000;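 active means B-score over 3 SD under the library average, no early fluorescence shift, positive overall ratio signal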
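Assay system: HEK293 cells with stable TRPC4beta plus mu-opioid receptor expression. Dosing: single dose. Measured by: Fluo4 Ca2+ flux fluorescence. Also added: DAMGO in two steps, submaximal then maximal. Read-out: B score from integrated Fluo4 fluorescence ratio.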
TRPC6 activator – mouse TRPC6 channel activators, primary screen, cell-based, HEK293, membrane potential dye. HEK293-TRPC6 membrane potential dye fluorescence; active compounds read high. Short transient receptor potential channel 6 (Mus musculus), Q61143. hit rate 0.13% among 310,000. B-score at 10 µM;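 active means B-score of the integrated fluorescence ratio above library mean plus 3 SD, and starting fluorescence ratio within library mean plus 5 SD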;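 further: higher score means more depolarization so channel activation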
Target sequence (Q61143 whole entry, looked up): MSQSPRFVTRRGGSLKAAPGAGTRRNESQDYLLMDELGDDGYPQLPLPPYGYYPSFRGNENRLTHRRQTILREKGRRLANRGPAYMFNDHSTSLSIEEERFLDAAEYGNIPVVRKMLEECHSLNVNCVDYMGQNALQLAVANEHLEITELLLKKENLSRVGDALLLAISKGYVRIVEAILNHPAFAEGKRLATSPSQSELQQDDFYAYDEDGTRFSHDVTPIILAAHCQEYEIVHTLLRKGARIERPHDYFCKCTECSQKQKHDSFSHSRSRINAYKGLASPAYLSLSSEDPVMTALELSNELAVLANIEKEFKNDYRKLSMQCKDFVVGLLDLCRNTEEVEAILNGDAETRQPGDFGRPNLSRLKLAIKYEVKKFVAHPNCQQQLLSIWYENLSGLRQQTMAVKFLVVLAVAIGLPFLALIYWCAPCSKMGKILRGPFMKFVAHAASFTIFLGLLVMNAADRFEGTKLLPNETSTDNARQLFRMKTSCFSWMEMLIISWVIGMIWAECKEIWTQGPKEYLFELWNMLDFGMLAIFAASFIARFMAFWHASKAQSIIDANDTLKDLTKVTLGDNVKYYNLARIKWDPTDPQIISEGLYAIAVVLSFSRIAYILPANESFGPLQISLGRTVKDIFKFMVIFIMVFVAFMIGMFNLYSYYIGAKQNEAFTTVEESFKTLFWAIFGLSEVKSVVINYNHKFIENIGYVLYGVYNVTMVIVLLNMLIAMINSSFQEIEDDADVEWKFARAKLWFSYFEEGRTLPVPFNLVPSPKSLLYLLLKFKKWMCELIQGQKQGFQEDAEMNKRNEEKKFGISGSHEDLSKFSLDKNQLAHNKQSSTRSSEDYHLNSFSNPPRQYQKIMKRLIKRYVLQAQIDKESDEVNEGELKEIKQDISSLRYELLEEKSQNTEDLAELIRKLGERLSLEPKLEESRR
TRPC4 PAM – positive allosteric modulators of TRPC4, primary screen, cell-based, mouse TRPC4beta, HEK293 mu-opioid, Fluo-4 calcium; B-score at 10 µM; DAMGO EC20, Fluo-4 Ca2+ flux; active compounds read high; AID 2227, 2009; Short transient receptor potential channel 4 (Mus musculus), Q9QUQ5; hit rate 0.42% among 310,000;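 active means B-score of calcium response area above 5 SD of library B-scores, with initial fluorescence ratio within 5 SD of library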
TRPC6 inh – mouse TRPC6 channel inhibitors, primary screen, cell-based, HEK293, membrane potential dye; Short transient receptor potential channel 6 (Mus musculus), Q61143; ACh-evoked depolarization; active compounds read low; AID 2553, 2010; B-score at 10 µM; hit rate 1.1% among 310,000;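 active means B-score under library mean minus 3 SD, initial fluorescence not abnormally high, positive integrated signal ratio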;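 further: B-score derived from integrated fluorescence ratio over the kinetic read; more negative B-score means stronger inhibition of depolarization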
TRPC4 spec 2 – mouse TRPC4 off-target activity of TRPC6 inhibitors, second screen. HEK293 TRPC4/MOR, membrane potential dye fluorescence; channel activated by saturating DAMGO dose. AID 2776. hit rate 42% among 920. shares compounds with TRPC6 inh. inhibition, % at 10 µM;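 active means compounds whose fluorescence signal differed from control wells by over 3 SD, either direction, in both duplicate plates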
TRPC4 spec – mouse TRPC4 modulation by TRPC6 hits, confirmation, selectivity assay for TRPC6 inhibitor project, cell-based, HEK293 TRPC4/mu-opioid, membrane potential dye | AID 2777, 2010 | hit rate 61% among 920 | shares compounds with TRPC6 inh | membrane potential fluorescence | activity change, negative = inhibition, % at 10 µM;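 active means rise or fall in signal beyond 3 SD of buffer-only wells in both replicate plates, either sign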;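 further: integrated kinetic ratio of fluorescence range over baseline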
HEK293 MPD ctr 2-1 – nonspecific membrane potential effects, parental HEK293, confirmation, counter-screen for TRPC6 inhibitor project, cell-based, second counter screen | AID 2779, 2010 | shares compounds with TRPC6 inh | signal change vs control, % at 10 µM | parental HEK293 membrane potential dye fluorescence; maximal acetylcholine challenge after compound addition | hit rate 31% among 920;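 active means membrane potential signal moving either way by over 3 SD of the maximum-effect control, in both duplicate plates, meaning non-specific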
HEK293 MPD ctr-1 – membrane potential modulation in parental HEK293, confirmation, counter-screen for TRPC6 inhibitor project, cell-based. AID 2780, 2010. shares compounds with TRPC6 inh. parental HEK293 membrane potential dye fluorescence. membrane potential signal change, % at 10 µM. hit rate 60% among 920;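 active means membrane potential signal shifting up or down by more than 3 SD of buffer-only wells, on both duplicate plates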
HEK293 MPD ctr-2 – parental HEK293 membrane potential modulation, confirmation, counter-screen for TRPC6 modulator project, cell-based; shares compounds with TRPC6 inh; membrane potential dye fluorescence; membrane potential signal change, % at 10 µM; hit rate 51% among 2,400; AID 488924, 2010;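 active means membrane potential signal moves up or down beyond 5 SD from buffer-only wells, on both duplicate plates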
HEK293 MPD ctr 2-2 – second counter-screen for TRPC6 modulators: effect in parental HEK293 cells | shares compounds with TRPC6 inh | membrane potential dye fluorescence; after compound, maximal acetylcholine stimulation | inhibition, % at 10 µM | hit rate 14% among 2,400;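 active means membrane potential signal drops by more than 5 SD from the mean control signal, in both duplicate plates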
TRPC4 ctr mod – TRPC4 modulation by TRPC6 hit compounds, confirmation, selectivity assay for TRPC6 modulator project, cell-based, HEK293 TRPC4/mu-opioid, membrane potential dye, mouse; percent change from control (negative = decrease, positive = increase), % at 10 µM; shares compounds with TRPC6 inh; hit rate 69% among 2,400; membrane potential fluorescence;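 active means membrane potential signal moved up or down beyond 5 SD of buffer control wells, in both duplicate plates, actives on both sides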
TRPC4/MOR inh 2 – second selectivity test of TRPC6 modulators against mouse TRPC4; shares compounds with TRPC6 inh; HEK293 TRPC4/mu-opioid, membrane potential dye fluorescence; stimulated with maximal-effect DAMGO; inhibition, % at 10 µM; hit rate 55% among 2,400; AID 488928;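 active means drop in membrane potential signal beyond 5 SD of the control wells in both duplicate plates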;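 further: TRPC4 counter screen for TRPC6 hits run under conditions tuned for TRPC6 not TRPC4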
TRPC6 inh conf – mouse TRPC6 channel inhibitors, confirmation, HEK293 cells, membrane potential dye, duplicate; shares compounds with TRPC6 inh; ACh-evoked depolarization; inhibition, % at 10 µM; hit rate 43% among 3,300; AID 488960, 2010;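 active means fluorescence ratio falls more than 5 SD below the full-stimulation control mean, in both duplicate runs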;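 further: integrated fluorescence ratio of peak minus minimum over baseline after agonist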
TRPC6 act conf – mouse TRPC6 channel activators, confirmation, HEK293 cells, membrane potential dye, duplicate; shares compounds with TRPC6 inh; HEK293-TRPC6 membrane potential dye fluorescence, FDSS; activation, % at 10 µM; hit rate 11% among 2,800;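 active means ratio signal rise beyond 5 SD above unstimulated control wells' mean, seen in both duplicate runs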
Numbers stand for hits; . = inactive; / = not tested or not shown. The list is not random: actives were taken first. Their share in the collection is about 2.3%.

SMILES	TRPC4 act	TRPC4 block	TRPC6 activator	TRPC4 PAM	TRPC6 inh	HEK293 MPD ctr-2	HEK293 MPD ctr 2-2	TRPC4 ctr mod	TRPC4/MOR inh 2	TRPC6 inh conf	TRPC6 act conf	others
CCNC(=S)N1CCN(C(c2ccccc2)c2ccccc2)CC1	68	.	.	.	-5.2	.	.	66%	74%	.	.
Cc1nn(Cc2nnc(SCC(=O)Nc3ccc(Cl)cc3)n2C)c(C)c1[N+](=O)[O-]	.	.	.	.	.	/	/	/	/	/	/
Cc1ccc(C(=O)c2cc([N+](=O)[O-])ccc2N2CCOCC2)c(C)c1	.	.	.	.	-5.4	.	.	.	.	.	.
O=c1cc(CN2CCN(c3ccccc3)CC2)nc2scc(-c3ccccc3)n12	.	.	.	.	.	/	/	/	/	/	/
O=C(COc1ccc([N+](=O)[O-])cc1)Nc1ccncc1	.	.	.	.	-5.2	-134%	.	-28%	32%	37%	.
N=c1c(C(=O)NCCN2CCOCC2)cc2c(=O)n3ccccc3nc2n1CCc1ccccc1	.	.	.	.	-7.8	/	/	/	/	99%	.	TRPC4 spec 2=64%;TRPC4 spec=-20%;HEK293 MPD ctr 2-1=-78%;HEK293 MPD ctr-1=-246%
CC1(C)CC(=O)C(C=NCCc2ccc(O)cc2)=C(O)C1	.	.	.	.	.	/	/	/	/	/	/
Cc1ccsc1C(=O)Nc1ccc(OCc2ccccc2)cc1	.	.	.	.	.	/	/	/	/	/	/
CCCCOc1ccc(CSCCN)cc1Cl	.	.	.	.	-6.2	.	.	.	59%	45%	.
CN1CCN(c2nc3c(c(=O)n(C)c(=O)n3C)n2CCSc2nnnn2-c2ccccc2)CC1	.	.	.	.	-7.29	-114.0%	99.5%	-41.0%	56.0%	50.0%	.
Clc1nc(Nc2ccc(N3CCOCC3)cc2)c2ccccc2n1	.	.	.	.	.	/	/	/	/	/	/
CN(C)CCCN(C(=O)/C=C/c1cccs1)c1nc2c(F)cccc2s1	.	.	.	.	-7.1	/	/	/	/	.	.	TRPC4 spec 2=.;TRPC4 spec=.;HEK293 MPD ctr 2-1=.;HEK293 MPD ctr-1=.
Cc1cc(C)n(-c2nc(SCCN(C)C)c3c4c(sc3n2)COC(C)(C)C4)n1	.	.	.	.	-9.77	/	/	/	/	56.8%	.	TRPC4 spec 2=48.5%;TRPC4 spec=-15.4%;HEK293 MPD ctr 2-1=.;HEK293 MPD ctr-1=-303.5%
CCN1CCN(c2nc3ccccc3nc2C(C#N)C(=O)OCc2ccccc2)CC1 (stereo not given)	.	.	.	.	-7.28	/	/	/	/	.	.	TRPC4 spec 2=40.5%;TRPC4 spec=-19.2%;HEK293 MPD ctr 2-1=.;HEK293 MPD ctr-1=-200.0%
Cc1nc(N2CCN(C)CC2)c2sc(=S)n(C)c2n1	.	.	.	.	-5.2	-158%	.	-25%	.	.	.
Cc1nnc2sc(-c3cccc(NC(=O)c4cccnc4)c3)nn12	.	.	.	.	-6.5	-148%	.	-28%	.	.	.
CN(C)c1cc(N/N=C/c2ccccc2C(F)(F)F)nc(N(C)C)n1	.	.	.	.	-5.1	.	.	.	.	.	.
COc1ccc(N2CC(NS(=O)(=O)c3ccc(F)cc3)CC2=O)cc1 (stereo not given)	.	.	.	.	.	/	/	/	/	/	/
Cn1c(SCc2c(Cl)cccc2Cl)nnc1-c1cccs1	.	.	.	.	-6.56	274.5%	.	55.5%	.	.	/
CN(C)C=Nc1ncc2c3ccccc3n(CCN(C)C)c2c1C#N	.	.	.	.	-7	/	/	/	/	.	.	TRPC4 spec 2=54%;TRPC4 spec=-16%;HEK293 MPD ctr 2-1=.;HEK293 MPD ctr-1=-232%
COc1ccc(NC(=O)CC2Nc3cccc4cccc(c34)NC2=O)cc1 (stereo not given)	.	.	.	.	.	/	/	/	/	/	/
CC(Oc1ccccc1)C(=O)Nc1ccc(NC(=O)c2ccccc2)cc1 (stereo not given)	.	.	.	.	.	/	/	/	/	/	/
Cc1ccn2cc(-c3ccc(O)c(O)c3)nc2c1	.	.	.	.	-5.33	-120.0%	.	-23.0%	.	.	.
CC(C)c1cc(C(C)C)c(S(=O)(=O)N2CCNCC2)c(C(C)C)c1	.	.	.	.	-5.77	.	.	.	64.5%	41.5%	.
O=C(CCC(=O)Nc1ccc(F)cc1)N/N=C/c1cccnc1	.	.	.	.	.	/	/	/	/	/	/
O=C(CC(c1ccccc1)c1ccccc1O)N1CCCCC1 (stereo not given)	.	.	.	.	-6.3	.	.	.	.	.	/
CCOC(=O)N1CCC(NC(=O)CSCc2nc(-c3ccc(OCC)cc3)oc2C)CC1	.	.	.	.	.	/	/	/	/	/	/
O=C1CNC(=S)N1Cc1cccc(Cl)c1	.	.	.	.	-7	/	/	/	/	.	.	TRPC4 spec 2=.;TRPC4 spec=-12%;HEK293 MPD ctr 2-1=.;HEK293 MPD ctr-1=.

Compound activity (PubChem BioAssay)
